Measurements from publication PMC10321171 (Virulence, 2023).
Values after ≈ are worked out from the molar mass of the structure shown.

Legend:
C. albicans [1] = settings: subinhibitory concentrations; cited from earlier work
C. albicans YEM30 [2] = test: Drug resistance development test; assay type: cell-based, Candida albicans
C. albicans YEM30 [3] = test: G. mellonella-C. albicans infection model; assay type: in vivo, Galleria mellonella; settings: 2 μg/larva, 2 h after infection
Summary of the method: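 Larvae were infected with 10 μL YEM30 (2 × 10^5 CFU/mL) into the last right foreleg. After 2 h they were injected with 10 μL of test compound (2 μg/larva), fluconazole (2 μg/larva) or PBS, then kept at 37°C in the dark. Death was no response to slight contact; survival was scored daily for 5 days (log-rank test). For fungal burden (40 larvae/group), six larvae/day were homogenized in PBS, serially diluted and plated on YPD.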

C. albicans [4] = test: Determination of MIC by broth microdilution; assay type: cell-based; settings: Candida albicans, read-out: MICs, strain YEM30, wild-type strain

SMILES | farnesol levels compared to untreated cells (C. albicans [1]) | MIC (C. albicans YEM30 [2]; Candida albicans, YEM30, read-out: MIC value after consecutive treatment) | drug resistance development (C. albicans YEM30 [2]; YEM30, consecutive treatment with 1/2 MIC, up to 40 days) | fungal burden vs control group (C. albicans YEM30 [3]) | survival rate of infected larvae (C. albicans YEM30 [3]; 5 days) | MIC (C. albicans [4])
C/C=C/CCCC/C=C/CCCCC(=O)O[C@@H]1[C@@H](O)[C@@]2(CCC(C)C(O)C(C)C/C=C/c3ccccc3)O[C@H](C(=O)O)[C@@](O)(C(=O)O)[C@]1(C(=O)O)O2 (stereo partly drawn) [zaragozic acid B] | 8–10 folds | – | – | – | – | –
OC(Cn1cncn1)(Cn1cncn1)c1ccc(F)cc1F [FLC, Fluconazole] | – | 8 µg/mL (≈ 26.1 µM) | developed drug resistance after being treated with 1/2 MIC of FLC for 5 days | greatly reduced the fungal burden | 73% | 1 µg/mL (≈ 3.27 µM)
